Measurements: ChEMBL document CHEMBL1148232, “Inhibitory activities against topoisomerase I and II by polyhydroxybenzoyl amide derivatives and their structure-activity relationship” (Bioorg Med Chem Lett, 2004)

Tests used:
DNA topoisomerase 1 [1] = target: T1, DNA topoisomerase 1 (Homo sapiens, UniProt P11387); test: Inhibitory concentration against relaxation activity of DNA topoisomerase I by detecting the conversion of supercoiled pBR322 DNA to its relaxed form
T1 sequence (P11387 whole entry): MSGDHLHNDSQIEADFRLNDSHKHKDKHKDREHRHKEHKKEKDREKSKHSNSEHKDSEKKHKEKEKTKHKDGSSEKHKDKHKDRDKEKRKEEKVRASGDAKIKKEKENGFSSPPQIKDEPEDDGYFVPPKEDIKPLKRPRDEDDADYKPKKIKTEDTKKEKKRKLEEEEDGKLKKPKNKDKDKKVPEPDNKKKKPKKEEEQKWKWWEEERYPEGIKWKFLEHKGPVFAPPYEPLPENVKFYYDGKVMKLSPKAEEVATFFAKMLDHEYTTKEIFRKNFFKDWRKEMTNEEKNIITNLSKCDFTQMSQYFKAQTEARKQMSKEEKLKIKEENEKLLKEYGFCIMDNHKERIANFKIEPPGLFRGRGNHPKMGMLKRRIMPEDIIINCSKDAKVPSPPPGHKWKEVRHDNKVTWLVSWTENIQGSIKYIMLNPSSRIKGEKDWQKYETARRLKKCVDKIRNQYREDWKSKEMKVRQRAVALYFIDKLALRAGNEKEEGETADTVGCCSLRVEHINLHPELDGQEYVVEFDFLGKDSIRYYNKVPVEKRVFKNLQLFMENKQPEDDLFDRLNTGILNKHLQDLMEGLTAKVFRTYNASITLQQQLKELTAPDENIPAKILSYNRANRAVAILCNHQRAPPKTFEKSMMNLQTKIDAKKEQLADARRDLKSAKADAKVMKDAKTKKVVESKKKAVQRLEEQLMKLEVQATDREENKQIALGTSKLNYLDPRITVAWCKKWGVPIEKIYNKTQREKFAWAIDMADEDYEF

HeLa [2] = test: Concentration required to inhibit S phase and G2/M phase in HeLa cells; type: functional, cell-based; settings: Homo sapiens
Outline: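 HeLa cells cultured with compound, then cell-cycle progression analysed by flow cytometry; read-out was the percentage of cells in the G0/G1, S and G2/M phases.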

HeLa [3] = test: Growth inhibitory concentration of compound was determined against HeLa cells by alamar blue assay; type: functional; settings: Homo sapiens
DNA topoisomerase II [4] = target: T2, DNA topoisomerase II (Homo sapiens, UniProt P11388+Q02880); test: Inhibitory concentration against relaxation activity of DNA topoisomerase II by detecting the conversion of supercoiled pBR322 DNA to its relaxed form; type: protein assay
DNA topoisomerase II [5] = target: T2, DNA topoisomerase II; test: Inhibition of relaxation activities of DNA topoisomerase II with respect to pBR322 DNA; type: protein assay
Outline: (§1)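 Ki from Lineweaver–Burk plots: the rate of relaxation of supercoiled pBR322 DNA by the topoisomerase was measured across a range of DNA substrate concentrations, with and without inhibitor.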

DNA topoisomerase 1 [6] = target: T1, DNA topoisomerase 1; test: Inhibition of relaxation activities of DNA topoisomerase I with respect to pBR322 DNA; outline: as §1

| Compound | IC50 (DNA topoisomerase 1 [1]) | also measured |
| --- | --- | --- |
| CC(=O)Oc1ccc(C(=O)Nc2ccccc2NC(=O)c2ccc(OC(C)=O)cc2)cc1 | > 100 µM |  |
| COc1cc([C@@H]2c3cc4c(cc3[C@@H](O[C@@H]3O[C@@H]5CO[C@@H](C)O[C@H]5[C@H](O)[C@H]3O)[C@H]3COC(=O)[C@H]23)OCO4)cc(OC)c1O [ETOPOSIDE] |  | Concentration (HeLa [2]): 2 µM; GI50 (HeLa [3]): 40 µM |
| O=C(Nc1cccc(NC(=O)c2ccc(O)c(O)c2)c1)c1ccc(O)c(O)c1 | 10 µM |  |
| O=C(Nc1ccccc1NC(=O)c1ccc(O)cc1)c1ccc(O)cc1 | > 100 µM |  |
| CC(=O)Oc1ccc(C(=O)Nc2ccccc2NC(=O)c2ccc(OC(C)=O)c(OC(C)=O)c2)cc1OC(C)=O | 88 µM |  |
| CC(=O)Oc1cc(C(=O)Nc2ccc(NC(=O)c3cc(OC(C)=O)c(OC(C)=O)c(OC(C)=O)c3)cc2)cc(OC(C)=O)c1OC(C)=O | 8.6 µM |  |
| O=C(Nc1ccccc1NC(=O)c1ccccc1)c1ccccc1 | > 100 µM |  |
| CC(=O)Oc1ccc(C(=O)Nc2ccc(NC(=O)c3ccc(OC(C)=O)cc3)cc2)cc1 | > 100 µM |  |
| CC(=O)Oc1ccc(C(=O)Nc2cccc(NC(=O)c3ccc(OC(C)=O)cc3)c2)cc1 | > 100 µM |  |
| O=C(Nc1ccc(NC(=O)c2cc(O)c(O)c(O)c2)cc1)c1cc(O)c(O)c(O)c1 | 1.4 µM | IC50 (DNA topoisomerase II [4]): 0.15 µM |
| O=C(Nc1nc2ccccc2s1)c1cc(O)c(O)c(O)c1 | 8.2 µM |  |
| CC[C@@]1(O)C(=O)OCc2c1cc1n(c2=O)Cc2cc3ccccc3nc2-1 [CAMPTOTHECIN] |  | Concentration (HeLa [2]): 0.1 µM; GI50 (HeLa [3]): 0.6 µM |
| O=C(Nc1ccccc1)c1cc(O)c(O)c(O)c1 | > 100 µM |  |
| O=C(Nc1cccc(NC(=O)c2cc(O)c(O)c(O)c2)c1)c1cc(O)c(O)c(O)c1 | 1.6 µM | IC50 (DNA topoisomerase II [4]): 0.22 µM |
| O=C(Nc1cccc(NC(=O)c2ccc(O)cc2)c1)c1ccc(O)cc1 | > 100 µM |  |
| O=C(Nc1ccc(NC(=O)c2ccc(O)c(O)c2)cc1)c1ccc(O)c(O)c1 | 2.6 µM |  |
| O=C(Nc1nc2ccccc2s1)c1ccc(O)c(O)c1 | 16.9 µM |  |
| O=C(Nc1nc2ccccc2s1)c1ccc(O)cc1 | > 100 µM |  |
| CC(=O)Oc1ccc(C(=O)Nc2ccc(NC(=O)c3ccc(OC(C)=O)c(OC(C)=O)c3)cc2)cc1OC(C)=O | > 100 µM |  |
| O=C(Nc1ccc(NC(=O)c2ccc(O)cc2)cc1)c1ccc(O)cc1 | > 100 µM |  |
| CC(=O)Oc1cc(C(=O)Nc2ccccc2NC(=O)c2cc(OC(C)=O)c(OC(C)=O)c(OC(C)=O)c2)cc(OC(C)=O)c1OC(C)=O | 4.7 µM |  |
| CC(=O)Oc1cc(C(=O)Nc2cccc(NC(=O)c3cc(OC(C)=O)c(OC(C)=O)c(OC(C)=O)c3)c2)cc(OC(C)=O)c1OC(C)=O | 11.2 µM |  |
| O=C(Nc1ccccc1NC(=O)c1cc(O)c(O)c(O)c1)c1cc(O)c(O)c(O)c1 | 0.9 µM | GI50 (HeLa [3]): 30 µM; Ki (DNA topoisomerase II [5]): 0.0741 µM; Ki (DNA topoisomerase 1 [6]): 0.4 µM; IC50 (DNA topoisomerase II [4]): 0.09 µM |
| O=C(Nc1ccccc1NC(=O)c1ccc(O)c(O)c1)c1ccc(O)c(O)c1 | 6.4 µM |  |
| CC(=O)Oc1ccc(C(=O)Nc2cccc(NC(=O)c3ccc(OC(C)=O)c(OC(C)=O)c3)c2)cc1OC(C)=O | 43.2 µM |  |
